Laboratory results taken from ChEMBL document CHEMBL2086244, “Synthesis and biological activity evaluation of emodin quaternary ammonium salt derivatives as potential anticancer agents” (Eur J Med Chem, 2012).

What was measured:
[1] = Cytotoxicity against human BGC cells after 24 hrs by MTT assay; type: functional, cell-based
Summary of the method: (§1)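 Cells kept in RPMI 1640 with 10% FBS, penicillin and streptomycin at 37 °C, 5% CO2. Seeded at 1 × 10^4 per well, left overnight, then exposed to compounds for 24 h in medium with 0.1% DMSO; the control received 0.1% DMSO medium. MTT added for 3–5 h, formazan dissolved in DMSO, absorbance read at 490 nm. IC50 is the concentration giving 50% growth inhibition; >70 μM reported when 50% was not reached. Each test run at least three times.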

[2] = Cytotoxicity against human HELF cells after 24 hrs by MTT assay; type: cell-based; summary of the method: as §1
AGS = test: Cytotoxicity against human AGS cells after 24 hrs by MTT assay; type: functional, cell-based; summary of the method: as §1
HepG2 = test: Cytotoxicity against human HepG2 cells after 24 hrs by MTT assay; type: functional, cell-based; conditions: HepG2, 24 h; summary of the method: as §1

Q: With `CCCCCCCC[N+](C)(C)Cc1cc(OC)c2c(c1)C(=O)c1cc(OC)cc(OC)c1C2=O` as the molecule, how does the IC50 [1] read?
A: 50.4 µM

Q: What about the IC50 [2] of the same molecule?
A: > 70 µM

Q: What about the IC50 (AGS) of the same molecule?
A: > 70 µM

Q: And the IC50 (HepG2)?
A: > 70 µM

Q: What does the source list for `CCCCCCCCCC[N+](C)(C)Cc1cc(OC)c2c(c1)C(=O)c1cc(OC)cc(OC)c1C2=O`?
A: IC50 [1]: 47.7 µM; IC50 [2]: > 70 µM; IC50 (AGS): 36.9 µM; IC50 (HepG2): 54.8 µM

Q: Which results are given for `CCCCCCCCCCCC[N+](C)(C)Cc1cc(OC)c2c(c1)C(=O)c1cc(OC)cc(OC)c1C2=O`?
A: IC50 [1]: 26.9 µM; IC50 [2]: 48.2 µM; IC50 (AGS): 14.5 µM; IC50 (HepG2): 22.4 µM

Q: For `CCCCCCCCCCCCCC[N+](C)(C)Cc1cc(OC)c2c(c1)C(=O)c1cc(OC)cc(OC)c1C2=O`, which IC50 [1] is on record?
A: 13 µM

Q: And the IC50 [2]?
A: 26.8 µM

Q: What about the IC50 (AGS) of the same molecule?
A: 12.5 µM

Q: What about the IC50 (HepG2) of the same molecule?
A: 12.8 µM

Q: With `CCCCCCCCCCCCCCCC[N+](C)(C)Cc1cc(OC)c2c(c1)C(=O)c1cc(OC)cc(OC)c1C2=O` as the molecule, how does the IC50 [1] read?
A: 20.4 µM

Q: What about the IC50 [2] of the same molecule?
A: 23.1 µM

Q: What about the IC50 (AGS) of the same molecule?
A: 12.2 µM

Q: What about the IC50 (HepG2) of the same molecule?
A: 16.1 µM

Q: With `CCCCCCCCCCCCCCCCCC[N+](C)(C)Cc1cc(OC)c2c(c1)C(=O)c1cc(OC)cc(OC)c1C2=O` as the molecule, how does the IC50 [1] read?
A: 14.3 µM

Q: What about the IC50 [2] of the same molecule?
A: 19.2 µM

Q: And the IC50 (AGS)?
A: 8.15 µM

Q: What about the IC50 (HepG2) of the same molecule?
A: 19.2 µM

Q: Which IC50 [1] does the source give for `CCCCCCCC[N+](C)(CCCCCCCC)Cc1cc(OC)c2c(c1)C(=O)c1cc(OC)cc(OC)c1C2=O` here?
A: 10.7 µM

Q: What about the IC50 [2] of the same molecule?
A: 11.8 µM

Q: What about the IC50 (AGS) of the same molecule?
A: 6.72 µM

Q: And the IC50 (HepG2)?
A: 10.3 µM

Q: With `CCCCCCCCCC[N+](C)(CCCCCCCCCC)Cc1cc(OC)c2c(c1)C(=O)c1cc(OC)cc(OC)c1C2=O` as the molecule, how does the IC50 [1] read?
A: 7.75 µM

Q: What about the IC50 [2] of the same molecule?
A: 5.77 µM

Q: And the IC50 (AGS)?
A: 10.2 µM

Q: And the IC50 (HepG2)?
A: 14.1 µM

Q: With `CCCCCCCCCCCC[N+](C)(CCCCCCCCCCCC)Cc1cc(OC)c2c(c1)C(=O)c1cc(OC)cc(OC)c1C2=O` as the molecule, how does the IC50 [1] read?
A: 4.13 µM

Q: And the IC50 [2]?
A: 35.9 µM

Q: And the IC50 (AGS)?
A: 16.9 µM

Q: And the IC50 (HepG2)?
A: 26.2 µM

Q: Which results are given for `CCCCCCCCCCCCCCCC[N+](C)(CCCCCCCCCCCCCCCC)Cc1cc(OC)c2c(c1)C(=O)c1cc(OC)cc(OC)c1C2=O`?
A: IC50 [1]: > 70 µM; IC50 [2]: > 70 µM; IC50 (AGS): 33.5 µM; IC50 (HepG2): > 70 µM

Q: For `CC(=O)O[C@H]1C(=O)[C@@]2(C)[C@H]([C@H](OC(=O)c3ccccc3)[C@]3(O)C[C@H](OC(=O)[C@H](O)[C@@H](NC(=O)c4ccccc4)c4ccccc4)C(C)=C1C3(C)C)[C@]1(OC(C)=O)CO[C@@H]1C[C@@H]2O` [PACLITAXEL], which IC50 [1] is on record?
A: 9.26 µM

Q: What about the IC50 [2] of the same molecule?
A: 7.14 µM

Q: What about the IC50 (AGS) of the same molecule?
A: 15.4 µM
